IC50 data for 1 compound are collected here from ChEMBL document CHEMBL1156877, “Discovery of 6-benzyloxyquinolines as c-Met selective kinase inhibitors” (Bioorg Med Chem Lett, 2010).

Some results are limits rather than exact numbers.

For experiment [1], the target named is T1, Tyrosine-protein kinase receptor UFO (Homo sapiens, UniProt P30530).
T1 sequence (P30530 whole entry): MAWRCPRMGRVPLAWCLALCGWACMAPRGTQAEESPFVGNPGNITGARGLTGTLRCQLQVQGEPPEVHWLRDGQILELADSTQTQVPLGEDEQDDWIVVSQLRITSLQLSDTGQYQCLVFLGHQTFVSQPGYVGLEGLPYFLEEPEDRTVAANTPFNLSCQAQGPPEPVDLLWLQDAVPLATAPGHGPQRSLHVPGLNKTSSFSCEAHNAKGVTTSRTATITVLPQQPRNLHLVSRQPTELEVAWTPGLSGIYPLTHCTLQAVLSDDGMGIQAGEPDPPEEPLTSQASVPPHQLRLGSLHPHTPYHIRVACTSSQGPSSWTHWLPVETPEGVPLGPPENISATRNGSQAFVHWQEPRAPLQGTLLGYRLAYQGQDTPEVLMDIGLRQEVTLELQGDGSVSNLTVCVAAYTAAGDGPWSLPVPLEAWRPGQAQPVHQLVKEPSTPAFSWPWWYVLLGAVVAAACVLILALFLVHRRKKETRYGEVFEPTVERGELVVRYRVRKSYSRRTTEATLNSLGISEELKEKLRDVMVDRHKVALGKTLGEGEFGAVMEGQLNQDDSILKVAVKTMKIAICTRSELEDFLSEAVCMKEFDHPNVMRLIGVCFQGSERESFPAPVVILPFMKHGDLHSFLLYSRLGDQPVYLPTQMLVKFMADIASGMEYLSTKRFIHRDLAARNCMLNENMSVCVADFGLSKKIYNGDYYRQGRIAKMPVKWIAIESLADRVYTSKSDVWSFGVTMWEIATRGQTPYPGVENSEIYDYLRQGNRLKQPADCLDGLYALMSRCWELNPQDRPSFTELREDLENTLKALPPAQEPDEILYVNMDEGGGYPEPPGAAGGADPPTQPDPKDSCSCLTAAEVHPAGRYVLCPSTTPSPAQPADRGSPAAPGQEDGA
Nature of the experiment: Inhibition of recombinant AXL by TR-FRET assay. The method in brief:
(§1)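 Recombinant tyrosine kinase incubated with test compound and substrate peptide/ATP for 90 min at 30 °C; enzyme amount, ATP level, substrate and cation vary by kinase. Reaction stopped, then TR-FRET reagent with europium-labelled anti-phospho-substrate antibody added for 5 min at room temperature; substrate phosphorylation read as time-resolved fluorescence.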

For experiment [2], the target named is Hepatocyte growth factor receptor (Homo sapiens, UniProt P08581). Nature of the experiment: Inhibition of recombinant c-Met by TR-FRET assay. On the technique in general: TR-FRET usually uses a lanthanide donor and a delayed reading to cut background.
Experiment [3] deals with Macrophage-stimulating protein receptor (Homo sapiens, UniProt Q04912). The experiment is described as follows: Inhibition of recombinant RON by TR-FRET assay. Put shortly: as §1
For experiment [4], the target named is Leukocyte tyrosine kinase receptor (Homo sapiens, UniProt P29376). The experiment is described as follows: Inhibition of recombinant LTK by TR-FRET assay. Put shortly:
as §1

The target of experiment [5] is Insulin-like growth factor 1 receptor (Homo sapiens, UniProt P08069). The experiment is described as follows: Inhibition of recombinant IGF1R by TR-FRET assay. Put shortly: as §1
A short description of experiment [6]: Inhibition of recombinant PDGFR by TR-FRET assay. The method in brief: as §1
Experiment [7] addresses Tyrosine-protein kinase Yes (Homo sapiens, UniProt P07947). Nature of the experiment: Inhibition of recombinant YES by TR-FRET assay. The method in brief:
as §1

In experiment [8] the target is Protein-tyrosine kinase 6 (Homo sapiens, UniProt Q13882). The experiment is described as follows: Inhibition of recombinant BRK by TR-FRET assay. The method in brief:
as §1

For experiment [9], the target named is Tyrosine-protein kinase ABL1 (Homo sapiens, UniProt P00519). Nature of the experiment: Inhibition of recombinant Abl by TR-FRET assay. The method in brief:
as §1

Experiment [10] can be described thus: Inhibition of recombinant PKA by IMAP assay. The method in brief:
(§2)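 Recombinant enzyme mixed with test compound and substrate peptide/ATP solution, incubated 90 min at 30 °C; enzyme quantity, ATP, substrate and cation set per kinase. IMAP reagent then added for 5 min at room temperature, and peptide phosphorylation quantified by fluorescence polarization.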

A further experiment has as its system WiDr. Nature of the experiment: Cytotoxicity against human WiDr cells after 96 hrs by WST8 assay. For orientation: Tetrazolium dyes change colour on reduction, which living cells bring about.
The test system of another experiment is COLO 205. The experiment is described as follows: Cytotoxicity against human COLO205 cells after 96 hrs by WST8 assay. The settings on record: COLO 205, 96 h.
A further experiment concerns A549. The experiment is described as follows: Cytotoxicity against human A549 cells after 96 hrs by WST8 assay. Conditions: A549, 96 h.
The test system of another experiment is Calu-6. The experiment is described as follows: Cytotoxicity against human Calu6 cells after 96 hrs by WST8 assay. The settings on record: Calu-6, 96 h.
The test system of the next experiment is ASPC1. The experiment is described as follows: Cytotoxicity against human AsPC1 cells after 96 hrs by WST8 assay. The settings on record: ASPC1, 96 h.
The test system of the next experiment is BXPC-3. The experiment is described as follows: Cytotoxicity against human BxPC3 cells after 96 hrs by WST8 assay. Conditions: BXPC-3, 96 h.
The next experiment concerns DU-145. Nature of the experiment: Cytotoxicity against human DU145 cells after 96 hrs by WST8 assay. Conditions: DU-145, 96 h.
The subject of another experiment is MDA-MB-231. The experiment is described as follows: Cytotoxicity against human MDA-MB-231 cells after 96 hrs by WST8 assay. The settings on record: MDA-MB-231, 96 h.
The next experiment deals with MKN-28. Nature of the experiment: Cytotoxicity against human MKN28 cells after 96 hrs by WST8 assay. The settings on record: MKN-28, 96 h.
Another experiment concerns NCI-N87. The experiment is described as follows: Cytotoxicity against human NCI-N87 cells after 96 hrs by WST8 assay. Conditions: NCI-N87, 96 h.
Experiment [11] concerns the target Protein kinase C beta type (Homo sapiens, UniProt P05771). The experiment is described as follows: Inhibition of recombinant PKCbeta2 by IMAP assay. Put shortly:
as §2

Sequence of Insulin-like growth factor 1 receptor (P08069 31-736 limits assumed): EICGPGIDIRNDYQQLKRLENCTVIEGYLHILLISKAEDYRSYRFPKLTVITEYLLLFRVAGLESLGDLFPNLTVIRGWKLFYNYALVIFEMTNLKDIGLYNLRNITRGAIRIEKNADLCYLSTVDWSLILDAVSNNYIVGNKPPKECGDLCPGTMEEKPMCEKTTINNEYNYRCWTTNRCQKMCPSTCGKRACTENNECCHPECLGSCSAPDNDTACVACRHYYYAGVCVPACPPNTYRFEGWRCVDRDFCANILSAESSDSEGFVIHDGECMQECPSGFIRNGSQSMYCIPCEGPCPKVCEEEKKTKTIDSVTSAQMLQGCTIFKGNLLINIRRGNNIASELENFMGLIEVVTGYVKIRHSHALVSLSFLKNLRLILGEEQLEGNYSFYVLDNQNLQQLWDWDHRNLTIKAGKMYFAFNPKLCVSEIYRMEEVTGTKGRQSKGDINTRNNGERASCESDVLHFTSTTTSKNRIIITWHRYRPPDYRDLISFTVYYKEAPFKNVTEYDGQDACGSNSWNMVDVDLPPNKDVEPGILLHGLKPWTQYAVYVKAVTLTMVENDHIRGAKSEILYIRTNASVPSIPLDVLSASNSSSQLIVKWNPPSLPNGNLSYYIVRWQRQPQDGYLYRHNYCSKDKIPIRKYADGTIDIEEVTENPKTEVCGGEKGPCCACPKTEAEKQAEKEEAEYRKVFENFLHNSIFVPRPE
Sequence of Insulin-like growth factor 1 receptor (P08069 741-1367 limits assumed): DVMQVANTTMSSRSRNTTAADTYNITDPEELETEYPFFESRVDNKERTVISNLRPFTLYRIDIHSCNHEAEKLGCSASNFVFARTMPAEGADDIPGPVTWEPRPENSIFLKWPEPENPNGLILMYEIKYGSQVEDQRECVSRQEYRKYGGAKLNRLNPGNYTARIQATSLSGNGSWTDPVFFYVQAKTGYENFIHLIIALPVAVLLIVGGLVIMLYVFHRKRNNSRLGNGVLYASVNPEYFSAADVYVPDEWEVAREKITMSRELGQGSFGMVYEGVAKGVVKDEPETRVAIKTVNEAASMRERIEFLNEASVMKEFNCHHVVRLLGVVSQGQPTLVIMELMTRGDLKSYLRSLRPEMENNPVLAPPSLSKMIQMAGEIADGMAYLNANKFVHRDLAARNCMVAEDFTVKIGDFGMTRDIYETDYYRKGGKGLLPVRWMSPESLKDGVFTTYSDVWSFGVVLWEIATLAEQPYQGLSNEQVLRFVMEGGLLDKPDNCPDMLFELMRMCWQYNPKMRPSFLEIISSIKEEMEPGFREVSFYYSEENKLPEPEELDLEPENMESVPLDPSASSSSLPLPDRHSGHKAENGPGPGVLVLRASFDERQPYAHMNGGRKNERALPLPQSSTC
Sequence of Leukocyte tyrosine kinase receptor (P29376 whole entry): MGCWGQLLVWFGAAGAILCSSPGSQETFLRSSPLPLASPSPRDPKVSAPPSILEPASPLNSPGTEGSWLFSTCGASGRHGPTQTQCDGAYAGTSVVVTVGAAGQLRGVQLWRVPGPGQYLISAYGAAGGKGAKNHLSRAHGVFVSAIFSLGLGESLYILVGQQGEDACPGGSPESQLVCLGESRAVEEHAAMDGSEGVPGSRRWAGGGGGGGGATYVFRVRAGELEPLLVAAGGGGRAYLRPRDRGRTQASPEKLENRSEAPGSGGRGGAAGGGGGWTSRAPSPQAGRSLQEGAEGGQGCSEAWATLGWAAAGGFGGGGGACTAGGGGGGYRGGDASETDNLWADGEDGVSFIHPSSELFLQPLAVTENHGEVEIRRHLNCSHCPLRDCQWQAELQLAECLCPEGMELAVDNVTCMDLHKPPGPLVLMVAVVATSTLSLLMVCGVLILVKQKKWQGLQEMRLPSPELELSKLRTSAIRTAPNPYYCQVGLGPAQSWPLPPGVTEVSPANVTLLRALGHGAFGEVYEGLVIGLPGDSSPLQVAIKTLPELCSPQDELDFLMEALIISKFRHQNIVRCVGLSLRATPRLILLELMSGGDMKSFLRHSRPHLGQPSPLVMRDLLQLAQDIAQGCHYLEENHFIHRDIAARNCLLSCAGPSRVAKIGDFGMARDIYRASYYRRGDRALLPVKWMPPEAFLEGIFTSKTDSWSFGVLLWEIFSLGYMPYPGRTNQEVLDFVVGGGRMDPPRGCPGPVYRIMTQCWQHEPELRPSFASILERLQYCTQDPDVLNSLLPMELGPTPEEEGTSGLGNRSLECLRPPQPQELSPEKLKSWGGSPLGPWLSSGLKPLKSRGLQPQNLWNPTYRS
Sequence of Tyrosine-protein kinase ABL1 (P00519 whole entry): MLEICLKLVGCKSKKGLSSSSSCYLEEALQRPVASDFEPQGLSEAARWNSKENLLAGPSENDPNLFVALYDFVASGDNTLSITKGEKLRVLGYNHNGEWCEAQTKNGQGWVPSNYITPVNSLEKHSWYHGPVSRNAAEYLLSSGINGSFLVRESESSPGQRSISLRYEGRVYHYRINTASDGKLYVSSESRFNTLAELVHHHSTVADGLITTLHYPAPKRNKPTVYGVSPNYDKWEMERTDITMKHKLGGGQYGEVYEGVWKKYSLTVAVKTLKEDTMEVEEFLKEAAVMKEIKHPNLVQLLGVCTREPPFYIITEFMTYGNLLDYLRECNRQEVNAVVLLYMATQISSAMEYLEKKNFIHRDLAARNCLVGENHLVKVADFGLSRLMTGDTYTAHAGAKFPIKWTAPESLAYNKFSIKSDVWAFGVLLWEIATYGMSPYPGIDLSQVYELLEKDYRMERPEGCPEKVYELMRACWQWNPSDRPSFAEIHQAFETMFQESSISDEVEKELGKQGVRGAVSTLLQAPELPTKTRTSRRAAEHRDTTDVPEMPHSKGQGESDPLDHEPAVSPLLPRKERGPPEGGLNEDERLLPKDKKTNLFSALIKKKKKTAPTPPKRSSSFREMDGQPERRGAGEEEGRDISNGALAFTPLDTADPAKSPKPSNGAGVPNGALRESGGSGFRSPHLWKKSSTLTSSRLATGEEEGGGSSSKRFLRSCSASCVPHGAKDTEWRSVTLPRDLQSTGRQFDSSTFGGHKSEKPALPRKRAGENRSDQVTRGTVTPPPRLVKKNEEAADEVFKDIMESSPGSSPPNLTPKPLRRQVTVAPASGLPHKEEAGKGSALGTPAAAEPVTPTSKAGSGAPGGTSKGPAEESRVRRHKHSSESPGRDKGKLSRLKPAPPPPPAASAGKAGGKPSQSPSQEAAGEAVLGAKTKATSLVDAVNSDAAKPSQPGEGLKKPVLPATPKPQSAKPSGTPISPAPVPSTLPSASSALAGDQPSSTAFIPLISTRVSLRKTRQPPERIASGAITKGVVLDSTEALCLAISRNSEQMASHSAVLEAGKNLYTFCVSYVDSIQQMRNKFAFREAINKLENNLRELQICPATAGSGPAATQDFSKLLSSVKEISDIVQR
Sequence of Protein-tyrosine kinase 6 (Q13882 whole entry): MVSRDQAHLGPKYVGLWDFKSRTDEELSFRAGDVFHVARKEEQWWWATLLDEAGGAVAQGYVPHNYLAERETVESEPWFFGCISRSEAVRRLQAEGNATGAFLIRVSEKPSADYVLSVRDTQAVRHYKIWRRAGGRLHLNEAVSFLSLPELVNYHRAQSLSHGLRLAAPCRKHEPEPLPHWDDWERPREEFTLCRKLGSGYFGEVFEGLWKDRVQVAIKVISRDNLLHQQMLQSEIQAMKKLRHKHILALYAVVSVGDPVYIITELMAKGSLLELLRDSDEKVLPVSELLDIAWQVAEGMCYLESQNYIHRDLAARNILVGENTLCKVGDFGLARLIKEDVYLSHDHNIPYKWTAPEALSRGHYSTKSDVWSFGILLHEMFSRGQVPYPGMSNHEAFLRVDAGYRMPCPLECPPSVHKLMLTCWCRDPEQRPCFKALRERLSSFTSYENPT
Sequence of Protein kinase C beta type (P05771 whole entry): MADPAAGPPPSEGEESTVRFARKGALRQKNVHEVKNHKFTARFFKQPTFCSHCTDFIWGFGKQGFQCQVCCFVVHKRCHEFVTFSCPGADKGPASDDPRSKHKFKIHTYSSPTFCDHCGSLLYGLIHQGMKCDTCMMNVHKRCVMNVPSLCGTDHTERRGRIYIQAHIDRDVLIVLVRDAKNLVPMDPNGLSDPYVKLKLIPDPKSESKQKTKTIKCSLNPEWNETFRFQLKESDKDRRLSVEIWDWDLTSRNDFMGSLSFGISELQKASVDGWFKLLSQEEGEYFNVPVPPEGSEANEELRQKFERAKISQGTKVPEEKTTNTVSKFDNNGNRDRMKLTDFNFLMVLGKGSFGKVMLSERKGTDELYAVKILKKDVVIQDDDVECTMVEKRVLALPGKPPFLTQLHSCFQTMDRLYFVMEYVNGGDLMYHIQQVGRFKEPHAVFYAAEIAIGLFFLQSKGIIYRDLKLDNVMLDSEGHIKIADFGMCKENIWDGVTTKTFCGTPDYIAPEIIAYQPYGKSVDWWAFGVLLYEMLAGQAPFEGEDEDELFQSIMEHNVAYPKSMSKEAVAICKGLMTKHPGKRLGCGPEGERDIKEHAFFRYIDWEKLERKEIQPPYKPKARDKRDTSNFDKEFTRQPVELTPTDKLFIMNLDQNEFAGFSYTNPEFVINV
Sequence of Tyrosine-protein kinase Yes (P07947 whole entry): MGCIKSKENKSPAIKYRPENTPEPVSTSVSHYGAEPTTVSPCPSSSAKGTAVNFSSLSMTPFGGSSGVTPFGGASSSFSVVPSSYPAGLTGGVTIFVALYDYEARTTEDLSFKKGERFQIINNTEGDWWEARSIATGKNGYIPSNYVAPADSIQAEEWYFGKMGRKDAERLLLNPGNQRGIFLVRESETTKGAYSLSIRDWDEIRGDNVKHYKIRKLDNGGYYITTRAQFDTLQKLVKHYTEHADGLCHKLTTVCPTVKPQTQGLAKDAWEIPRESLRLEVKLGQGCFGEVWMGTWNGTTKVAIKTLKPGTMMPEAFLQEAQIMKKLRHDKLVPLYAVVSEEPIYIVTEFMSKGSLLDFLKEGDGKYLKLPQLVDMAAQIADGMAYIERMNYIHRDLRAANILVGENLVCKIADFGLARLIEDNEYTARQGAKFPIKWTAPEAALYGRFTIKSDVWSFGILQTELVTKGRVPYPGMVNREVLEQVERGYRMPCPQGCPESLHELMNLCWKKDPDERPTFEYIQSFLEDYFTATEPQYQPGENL

With `C[C@@H](Oc1ccc2ncc(C3CC3C(N)=O)cc2c1)c1c(Cl)ccc(F)c1Cl` (stereo partly specified), the IC50 (commonly the concentration that inhibits the measured activity by half) in [1] was 0.43 µM; in experiment [2], 0.0093 µM; in experiment [3] it was 0.23 µM; in experiment [4] it was 10 µM; in experiment [5], 27 µM; in [6], more than 50 µM. Also, the IC50 is more than 50 µM in experiment [7]; more than 50 µM in [8]; more than 50 µM in [9]; more than 50 µM in [10]; more than 1 µM in the experiment on WiDr; more than 1 µM in the experiment with COLO 205. The IC50 in the experiment with A549, in the experiment on Calu-6, in the experiment on ASPC1, with BXPC-3, with DU-145 and with MDA-MB-231 was more than 1 µM each time. For the same compound, the values for the IC50 (in the experiment on MKN-28; in the experiment with NCI-N87; in [11]) were more than 1 µM, more than 1 µM and more than 50 µM, respectively.
